ChEMBL document CHEMBL3627653, “Synthesis and biological evaluation of spiro[cyclopropane-1,3'-indolin]-2'-ones as potential anticancer agents” (Bioorg Med Chem Lett, 2015)
The source made the active and inactive calls. No cut-off for these calls is given here.

What was measured:
MCF7 [1] = assay: Anticancer activity against human MCF7 cells; format: functional
In short: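 Human MCF-7 breast cancer cells exposed to compound for 48 h. The IC50 (50% inhibitory concentration) is reported as the average of three individual experiments.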

HT-29 = assay: Anticancer activity against human HT-29 cells assessed as reduction in cell viability incubated for 48 hrs by MTT assay; format: functional, cell-based; conditions: HT-29, 48 h
DU-145 [2] = assay: Anticancer activity against human DU145 cells assessed as reduction in cell viability incubated for 48 hrs by MTT assay; format: functional, cell-based; conditions: DU-145, 48 h
HeLa = assay: Anticancer activity against human HeLa cells assessed as reduction in cell viability incubated for 48 hrs by MTT assay; format: functional, cell-based
A549 = assay: Anticancer activity against human A549 cells assessed as reduction in cell viability incubated for 48 hrs by MTT assay; format: functional, cell-based; conditions: A549, 48 h
MCF7 [3] = assay: Anticancer activity against human MCF7 cells assessed as reduction in cell viability incubated for 48 hrs by MTT assay; format: functional, cell-based; conditions: MCF7, 48 h
DU-145 [4] = assay: Reduction in mitochondrial membrane potential in human DU145 cells assessed as cell level at Q1-upper right quadrant at 1.5 uM incubated for 48 hrs by JC1 dye staining based flow cytometry (reference value: 95.1%); format: functional; design: scale not given: the % may be the effect or the level left
In short: (§1)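 After 48 h exposure at 1.5 or 3 μM, DU-145 cells were stained with JC-1 to track loss of mitochondrial membrane potential (ΔΨm) and read on a FACScan flow cytometer. Untreated control and nocodazole (1.5 μM) were run alongside.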

DU-145 [5] = assay: Reduction in mitochondrial membrane potential in human DU145 cells assessed as cell level at Q1-upper left quadrant at 1.5 uM incubated for 48 hrs by JC1 dye staining based flow cytometry (reference value: 1.6%); format: functional; design: scale not given: the % may be the effect or the level left; in short: as §1
DU-145 [6] = assay: Anticancer activity against human DU145 cells; format: functional, cell-based
HEK293 = assay: Cytotoxic activity against human HEK293 cells assessed as reduction in cell viability incubated for 48 hrs by MTT assay; format: cell-based; conditions: HEK293, 48 h
DU-145 [7] = assay: Induction of cell cycle arrest in human DU145 cells assessed as accumulation at subG1 phase at 1.5 uM incubated for 48 hrs by propidium iodide staining based flow cytometry (reference value: 9.12%); format: functional
DU-145 [8] = assay: Induction of cell cycle arrest in human DU145 cells assessed as accumulation at subG1 phase at 3 uM incubated for 48 hrs by propidium iodide staining based flow cytometry (reference value: 9.12%); format: functional
DU-145 [9] = assay: Induction of cell cycle arrest in human DU145 cells assessed as accumulation at G0/G1 phase at 1.5 uM incubated for 48 hrs by propidium iodide staining based flow cytometry (reference value: 79.81%); format: functional
DU-145 [10] = assay: Induction of cell cycle arrest in human DU145 cells assessed as accumulation at G0/G1 phase at 3 uM incubated for 48 hrs by propidium iodide staining based flow cytometry (reference value: 79.81%); format: functional
DU-145 [11] = assay: Induction of cell cycle arrest in human DU145 cells assessed as accumulation at S phase at 1.5 uM incubated for 48 hrs by propidium iodide staining based flow cytometry (reference value: 1.74%); format: functional
DU-145 [12] = assay: Induction of cell cycle arrest in human DU145 cells assessed as accumulation at S phase at 3 uM incubated for 48 hrs by propidium iodide staining based flow cytometry (reference value: 1.74%); format: functional
DU-145 [13] = assay: Induction of cell cycle arrest in human DU145 cells assessed as accumulation at G2/M phase at 1.5 uM incubated for 48 hrs by propidium iodide staining based flow cytometry (reference value: 6.51%); format: functional
DU-145 [14] = assay: Induction of cell cycle arrest in human DU145 cells assessed as accumulation at G2/M phase at 3 uM incubated for 48 hrs by propidium iodide staining based flow cytometry (reference value: 6.51%); format: functional
DU-145 [15] = assay: Reduction in mitochondrial membrane potential in human DU145 cells at 1.5 uM incubated for 48 hrs by JC1 dye staining based flow cytometry; format: functional, cell-based; in short: as §1
DU-145 [16] = assay: Reduction in mitochondrial membrane potential in human DU145 cells at 3 uM incubated for 48 hrs by JC1 dye staining based flow cytometry; format: functional, cell-based; in short: as §1
DU-145 [17] = assay: Reduction in mitochondrial membrane potential in human DU145 cells assessed as cell level at Q1-lower right quadrant at 1.5 uM incubated for 48 hrs by JC1 dye staining based flow cytometry (reference value: 3.1%); format: functional; design: scale not given: the % may be the effect or the level left; in short: as §1
DU-145 [18] = assay: Reduction in mitochondrial membrane potential in human DU145 cells assessed as cell level at Q1-lower left quadrant at 1.5 uM incubated for 48 hrs by JC1 dye staining based flow cytometry (reference value: 0.1%); format: functional; design: scale not given: the % may be the effect or the level left; in short: as §1
DU-145 [19] = assay: Reduction in mitochondrial membrane potential in human DU145 cells assessed as cell level at Q1-upper left quadrant at 3 uM incubated for 48 hrs by JC1 dye staining based flow cytometry (reference value: 1.6%); format: functional; design: scale not given: the % may be the effect or the level left; in short: as §1
DU-145 [20] = assay: Reduction in mitochondrial membrane potential in human DU145 cells assessed as cell level at Q1-upper right quadrant at 3 uM incubated for 48 hrs by JC1 dye staining based flow cytometry (reference value: 95.1%); format: functional; design: scale not given: the % may be the effect or the level left; in short: as §1
DU-145 [21] = assay: Reduction in mitochondrial membrane potential in human DU145 cells assessed as cell level at Q1-lower right quadrant at 3 uM incubated for 48 hrs by JC1 dye staining based flow cytometry (reference value: 3.1%); format: functional; design: scale not given: the % may be the effect or the level left; in short: as §1
DU-145 [22] = assay: Reduction in mitochondrial membrane potential in human DU145 cells assessed as cell level at Q1-lower left quadrant at 3 uM incubated for 48 hrs by JC1 dye staining based flow cytometry (reference value: 0.1%); format: functional; design: scale not given: the % may be the effect or the level left; in short: as §1
DU-145 [23] = assay: Induction of apoptosis in human DU145 cells assessed as necrotic cells level at 1.5 uM incubated for 48 hrs by Annexin V-FITC and propidium iodide staining based flow cytometry (reference value: 3.56%); format: functional
DU-145 [24] = assay: Induction of apoptosis in human DU145 cells assessed as necrotic cells level at 3 uM incubated for 48 hrs by Annexin V-FITC and propidium iodide staining based flow cytometry (reference value: 3.56%); format: functional
DU-145 [25] = assay: Induction of apoptosis in human DU145 cells assessed as late apoptotic cells level at 1.5 uM incubated for 48 hrs by Annexin V-FITC and propidium iodide staining based flow cytometry (reference value: 3.83%); format: functional
DU-145 [26] = assay: Induction of apoptosis in human DU145 cells assessed as late apoptotic cells level at 3 uM incubated for 48 hrs by Annexin V-FITC and propidium iodide staining based flow cytometry (reference value: 3.83%); format: functional
DU-145 [27] = assay: Induction of apoptosis in human DU145 cells assessed as viable cells level at 1.5 uM incubated for 48 hrs by Annexin V-FITC and propidium iodide staining based flow cytometry (reference value: 87.88%); format: functional
DU-145 [28] = assay: Induction of apoptosis in human DU145 cells assessed as viable cells level at 3 uM incubated for 48 hrs by Annexin V-FITC and propidium iodide staining based flow cytometry (reference value: 87.88%); format: functional
DU-145 [29] = assay: Induction of apoptosis in human DU145 cells assessed as early apoptotic cells level at 1.5 uM incubated for 48 hrs by Annexin V-FITC and propidium iodide staining based flow cytometry (reference value: 4.73%); format: functional
DU-145 [30] = assay: Induction of apoptosis in human DU145 cells assessed as early apoptotic cells level at 3 uM incubated for 48 hrs by Annexin V-FITC and propidium iodide staining based flow cytometry (reference value: 4.73%); format: functional
DU-145 [31] = assay: Induction of apoptosis in human DU145 cells assessed as increase in caspase-3 levels level at 1.5 and 3 uM incubated for 48 hrs by ELISA method; format: functional
In short: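 Caspase-3 levels measured in DU-145 cells after 48 h treatment at 1.5 and 3 μM and expressed relative to untreated control. Data are mean ± SD of two experiments each run in triplicate; significance set at P < 0.005 versus control.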

Structure (SMILES): CC(=O)N1C(=O)[C@]2(Sc3ncccc3C(=O)N2c2ccccc2)c2cc(Br)ccc21
- GI50 (MCF7 [1]): 2.13 µM

Structure (SMILES): CN1O[C@@]2(C[C@@H]1c1ccccc1)C(=O)Nc1ccccc12
- GI50 (MCF7 [1]): 2.6 µM

Structure (SMILES): CCOC(=O)[C@H]1[C@H](C(O)c2ccc(OC)cc2)C12C(=O)Nc1ccccc12 (relative stereo)
- IC50 (HT-29): 2.29 µM
- IC50 (DU-145 [2]): 1.94 µM
- IC50 (HeLa): 5.78 µM
- IC50 (A549): 27.5 µM
- IC50 (MCF7 [3]): 4.78 µM

Structure (SMILES): CCOC(=O)[C@H]1[C@H](C(=O)c2ccccc2)C12C(=O)Nc1ccccc12 (relative stereo)
- Activity (DU-145 [4]): 89.7%
- Activity (DU-145 [5]): 2.9%
- IC50 (DU-145 [6]): 2.08 µM
- IC50 (HT-29): 3.89 µM
- IC50 (DU-145 [2]): 2.08 µM
- IC50 (HeLa): 7.5 µM
- IC50 (A549): 5.12 µM
- IC50 (MCF7 [3]): 3.98 µM
- IC50 (HEK293): 64.6 µM
- Activity (DU-145 [7]): 7.77%
- Activity (DU-145 [8]): 84.93%
- Activity (DU-145 [9]): 2.11%
- Activity (DU-145 [10]): 4.03%
- Activity (DU-145 [11]): 16.58%
- Activity (DU-145 [12]): 70.57%
- Activity (DU-145 [13]): 2.27%
- Activity (DU-145 [14]): 8.93%
- Activity (DU-145 [15]): Active
- Activity (DU-145 [16]): Active
- Activity (DU-145 [17]): 6.6%
- Activity (DU-145 [18]): 0.8%
- Activity (DU-145 [19]): 2.2%
- Activity (DU-145 [20]): 85.1%
- Activity (DU-145 [21]): 11.1%
- Activity (DU-145 [22]): 1.6%
- Activity (DU-145 [23]): 0.62%
- Activity (DU-145 [24]): 10.74%
- Activity (DU-145 [25]): 78.52%
- Activity (DU-145 [26]): 10.12%
- Activity (DU-145 [27]): 4.19%
- Activity (DU-145 [28]): 17.66%
- Activity (DU-145 [29]): 56.01%
- Activity (DU-145 [30]): 22.15%
- fold change (FC) (DU-145 [31]): 2

Structure (SMILES): CCOC(=O)[C@H]1[C@H](C(=O)c2ccc(C)cc2)C12C(=O)Nc1ccc(Br)cc12 (relative stereo)
- Activity (DU-145 [4]): 88.1%
- Activity (DU-145 [5]): 3.1%
- IC50 (HT-29): 1.87 µM
- IC50 (DU-145 [2]): 1.86 µM
- IC50 (HeLa): 16.1 µM
- IC50 (A549): 4.56 µM
- IC50 (MCF7 [3]): 3.63 µM
- IC50 (HEK293): 79.4 µM
- Activity (DU-145 [7]): 8.8%
- Activity (DU-145 [8]): 85.57%
- Activity (DU-145 [9]): 1.35%
- Activity (DU-145 [10]): 3.4%
- Activity (DU-145 [11]): 26.17%
- Activity (DU-145 [12]): 64.01%
- Activity (DU-145 [13]): 2.1%
- Activity (DU-145 [14]): 3.16%
- Activity (DU-145 [15]): Active
- Activity (DU-145 [16]): Active
- Activity (DU-145 [17]): 7.5%
- Activity (DU-145 [18]): 1.1%
- Activity (DU-145 [19]): 2.1%
- Activity (DU-145 [20]): 84.1%
- Activity (DU-145 [21]): 12%
- Activity (DU-145 [22]): 1.8%
- Activity (DU-145 [23]): 3.41%
- Activity (DU-145 [24]): 11.5%
- Activity (DU-145 [25]): 66.31%
- Activity (DU-145 [26]): 18.78%
- Activity (DU-145 [27]): 2.74%
- Activity (DU-145 [28]): 17%
- Activity (DU-145 [29]): 57.28%
- Activity (DU-145 [30]): 22.98%
- fold change (FC) (DU-145 [31]): 2

Structure (SMILES): COC(=O)Nc1nc2cc(C(=O)c3cccs3)ccc2[nH]1 [NOCODAZOLE]
- Activity (DU-145 [4]): 87.5%
- Activity (DU-145 [5]): 2.8%
- Activity (DU-145 [7]): 9.25%
- Activity (DU-145 [9]): 57.63%
- Activity (DU-145 [11]): 5.61%
- Activity (DU-145 [13]): 26.59%
- Activity (DU-145 [15]): Active
- Activity (DU-145 [17]): 8.3%
- Activity (DU-145 [18]): 1.4%
- Activity (DU-145 [23]): 3.92%
- Activity (DU-145 [25]): 5.35%
- Activity (DU-145 [27]): 81.21%
- Activity (DU-145 [29]): 9.52%
